Sampled rows, rich in hits. Any-hit rate of the full collection: about 1.8%.
LMPTP inh: LMPTP phosphatase inhibitors, primary screen, biochemical, fluorescence intensity, uHTS | Low molecular weight phosphotyrosine protein phosphatase (Homo sapiens), P24666 | recombinant LMPTP-A, OMFP fluorogenic substrate | inhibition, % at 20 µM | hit rate 0.22% among 360,000 | AID 651560, 2012;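 active = compounds that cut the enzyme signal by at least half of the control window in the single-dose screen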;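 note: plate controls were DMSO wells with enzyme plus substrate for no effect and substrate without enzyme for full effect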
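Test system – LMPTP-A phosphatase enzyme · Quantity – 0.625 nM LMPTP-A final · Reagent – OMFP substrate, 400 µM final · Dosing – one test concentration per compound, 20 µM, with 3% DMSO overall · Timing – 50 min enzyme reaction at room temperature, protected from light · Detection – fluorescence intensity · Controls – substrate-only low control, DMSO enzyme-plus-substrate high control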
SUMO1 PPI mod: modulators of SUMO1 protein-protein interactions, primary screen, biochemical, uHTS | Small ubiquitin-related modifier 1 (Homo sapiens), P63165 | SUMO1 binding to a labelled peptide, TR-FRET, 1 h | hit rate 0.33% among 360,000 | inhibition, % at 20 µM; in the data active = inhibition above about 37%
DNMT1 block: human DNMT1 methyltransferase inhibitors, primary screen, biochemical, molecular beacon, fluorescence, HinP1I cleavage, uHTS; DNA (cytosine-5)-methyltransferase 1 (Homo sapiens), P26358; inhibition (reported as % activation of signal), % at 10 µM; hit rate 0.83% among 360,000; AID 588458, 2011; in the data active = inhibition above about 50%
STEP block: STEP phosphatase inhibitors, primary screen, biochemical, fluorescence intensity, uHTS; hit rate 0.25% among 360,000; inhibition, % at 20 µM; recombinant STEP, OMFP fluorogenic substrate;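 active = inhibition at 20 µM, scaled per plate between control wells, above about 37%, limit read from the data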;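 note: 0% = DMSO with enzyme and substrate and 100% = substrate only without enzyme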
Target sequence (P54829 whole entry, looked up): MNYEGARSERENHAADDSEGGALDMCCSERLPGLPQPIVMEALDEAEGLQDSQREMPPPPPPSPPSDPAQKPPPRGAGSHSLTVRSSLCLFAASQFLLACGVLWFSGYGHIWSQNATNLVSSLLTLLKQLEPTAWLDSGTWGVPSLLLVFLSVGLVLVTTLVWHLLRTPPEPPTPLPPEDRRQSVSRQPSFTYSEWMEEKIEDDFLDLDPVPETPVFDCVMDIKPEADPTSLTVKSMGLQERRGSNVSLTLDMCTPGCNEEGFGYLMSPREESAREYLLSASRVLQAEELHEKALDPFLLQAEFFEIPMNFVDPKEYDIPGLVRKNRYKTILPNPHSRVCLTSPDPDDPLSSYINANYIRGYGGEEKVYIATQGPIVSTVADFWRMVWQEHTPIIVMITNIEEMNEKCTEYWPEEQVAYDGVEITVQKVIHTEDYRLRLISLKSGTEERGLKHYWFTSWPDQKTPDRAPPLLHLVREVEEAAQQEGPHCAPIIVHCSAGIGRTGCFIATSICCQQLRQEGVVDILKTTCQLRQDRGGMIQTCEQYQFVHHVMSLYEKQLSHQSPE
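System: STEP (striatal-enriched tyrosine phosphatase) enzyme, cell-free; medium: Bis-Tris pH 6.0 buffer with DTT, detergent; dosing: 20 µM, 1% DMSO; times: reaction 20 min, ambient temperature; detection: fluorescence, 480/540 nm; read-out basis: normalized % inhibition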
HKDC1 inhibitor: HKDC1 hexokinase inhibitors, primary screen, biochemical, fluorescence, uHTS | AID 493160, 2011 | Q2TB90 | hit rate 0.16% among 340,000 | inhibition, % at 20 µM | recombinant HKDC1, G6PDH/diaphorase resazurin coupled fluorescence;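 active = inhibition above about 35% when tested at 20 µM, limit read from the data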;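 note: plate controls were DMSO wells with enzyme for no effect and DMSO wells lacking enzyme for full effect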
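Incubation: 90 min at room temperature in dark / Material: recombinant HKDC1 (HK5) hexokinase enzyme, produced in-house / Quantity: enzyme 5 µg/mL final / Compound: one dose of 20 µM, 1% DMSO / Reagent: glucose and ATP substrates / Buffer or medium: Tris pH 8.0 buffer with MgCl2, Tween-20, BSA, BME / Technique: resorufin fluorescence at 613 nm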
Scp1 inh: Scp-1 phosphatase inhibitors, primary screen, biochemical, colorimetric, uHTS; AID 493091, 2011; Recombinant Scp1, phosphopeptide, malachite green phosphate absorbance; Carboxy-terminal domain RNA polymerase II polypeptide A small phosphatase 1 (Homo …; hit rate 0.88% among 340,000; inhibition, % at 20 µM;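 active = inhibition above about 50% at 20 µM, limit read from the data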;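 note: plate controls were DMSO wells with enzyme for no effect and wells lacking enzyme for full effect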
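Assay system: SCP-1 catalytic fragment, aa 76-261 | Buffer or medium: Tris acetate buffer pH 5.5 with MgCl2 and Tween-20 | Compound: One concentration, 20 µM, with 1.0% DMSO | Also added: Phospho 17-mer peptide substrate | Signal: Absorbance at 630 nm | Incubation: 45 min enzyme reaction at room temperature | Measure: % inhibition of SCP-1 phosphate liberation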
HKDC1 act conf: HKDC1 hexokinase activators, confirmation, biochemical, single concentration; recombinant HKDC1, G6PDH/diaphorase resazurin fluorescence; active compounds read low; AID 504708, 2011; inhibition, % at 20 µM; shares compounds with HKDC1 inhibitor; hit rate 14% among 740;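 active = inhibition at or below a set negative limit, negative inhibition meaning the enzyme was activated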
An asterisk follows results filed as active; . = no result shown; ! = not confirmed by another sample.

SMILES	LMPTP inh	SUMO1 PPI mod	DNMT1 block	STEP block	HKDC1 inhibitor	Scp1 inh	HKDC1 act conf
O=C1CCCN1CCCNC(=S)Nc1ccc(Nc2ccccc2)cc1	2	3	0	17	-5	3	.
O=C1c2cccc3cccc(c23)C(=O)N1c1nccs1	-2	-15	21	-3	4	-3	.
CCN(CC(=O)Nc1ccc(NC(C)=O)cc1)C(=O)c1cccnc1Sc1ccc(C)c(C)c1	-2	3	-1	2	-5	2	.
CSC1=NC(=O)/C(=C\c2cccc3ccccc23)S1	-4	-1	-3	-2	33	-7	-11
Cc1sc(-c2ccccn2)nc1OC(=O)c1ccc(F)cc1F	1	-9	5	0	-50	-13	-27
CC(C)(C)c1c(Cl)c(O)c(-c2ccccc2)c(=O)n1-c1ccccc1	-1	6	-1	-8	36*	9	41
CCCC(=O)N1CCCC(c2cc(C(=O)Nc3ccccc3)no2)C1 (centres undefined)	1	2	5	-3	.	.	.
CC1CC(=O)Nc2ccccc2N1C(=O)COc1ccccc1C(N)=O (centres undefined)	0	0	-3	-4	.	.	.
CC(C)(C)S(=O)(=O)N1C[C@H]2CC/C=C\C/C(c3ccccc3)=C\2[C@@H]1CCO	0	2	3	0	-2	-11	.
C[C@H]1CN([C@@H](C)CO)C(=O)c2cc(Br)cnc2O[C@H]1CN(C)C(=O)c1ccccn1	-2	2	8	-3	.	.	.
COc1cc2c(c(OC)c1O)C(=O)CO2	2	2	0	4	14	2	.
CC(=O)Nc1ccc(C2=NNC(=Nc3ccc(S(=O)(=O)N4CCOCC4)cc3)SC2)cc1	-1	-1	-22	3	-339	-6	-234*
Cc1ccc(S(=O)(=O)/N=C2\C=C(Nc3cccc(C(=O)O)c3)C(=O)c3ccccc32)c(C)c1	7	33	43	4	39*	-4	58
CC(=O)Nc1ccc(S(=O)(=O)NCCC(=O)OC(C)C(=O)c2ccc(C)cc2)cc1 (centres undefined)	2	-3	0	-5	35*	-2	-16
O=c1c2ccccc2nc2n1CCC2	-1	18	0	-14	82*	-1	67
N#CC(C#N)=Cc1cc2ccccc2nc1N1CCCCC1	0	-10	-2	2	38*	-3	17
NC(=O)CN1CCN(S(=O)(=O)c2ccc(Cl)cc2)CC1	0	-2	-1	6	-11	-7	.
Cc1ccc(C(=O)CSc2n[nH]c(-c3ccco3)n2)cc1C	-1	6	3	-2	31	-8	31
COc1ccc(/C=C/C(=O)NC(=S)NNC(=O)c2cnccn2)cc1	-1	-14	1	2	-40	-11	-58*
O=C(COC(=O)c1c2c(nc3ccccc13)/C(=C/c1cccc([N+](=O)[O-])c1)CCC2)NC1CCS(=O)(=O)C1 (centres undefined)	0	-14	-16	0	0	2	.
CCn1cc(C(=O)O)c(=O)c2cnc(N3CCN(C(=S)Nc4ccccc4)CC3)nc21	1	13	-5	1	4	-7	.
COc1ccc(NC(=O)Cc2c[nH]c3ccccc23)cc1S(=O)(=O)N1CCCCC1	2	3	-12	7	49*	-14	-35*
CC1(C)C(=O)Nc2ccccc2N1C(=O)COC(=O)c1cc(Cl)cc(Cl)c1	4	7	48	1	-41	23	-50*
CCCCOc1cccc(C(=O)O)c1	-2	-5	0	-3	-3	-8	.
O=C(Nc1ccc(Nc2ccncc2)cc1)c1ccc(Nc2ccnc3ccc([N+](=O)[O-])cc23)cc1	78*	128*	-70	85*	44*	0	-7

Assay outcomes deposited in PubChem by Sanford-Burnham Center for Chemical Genomics.
